Bioassay records (PubChem BioAssay)
Beta cell apopt: beta cell apoptosis inhibition; INS-1E cytokine-induced death, ATP luminescence, 48 h; percent of positive-control rescue, neutral wells zero; protection from apoptosis, % (test concentration not listed); 300,000 tested, 0.8% active; AID 435005;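 active means Every replicate reaches about 75%, or at least half do and their mean reaches it too, limit read from the data; inconclusive means At least half of replicates reach the limit but their mean does not; inactive means Under half of replicates reach the limit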;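 further: 0% = cytokine-treated negative control wells and 100% = positive control rescue; higher means more ATP so stronger rescue from cytokine killing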
Mdm2-MdmX inh: human Mdm2/MdmX binding inhibition | O15151+Q00987 | SaOS-2 split-luciferase Mdm2/MdmX complementation, luminescence | inhibition, % at 8 µM | 330,000 tested, 3% active | AID 485346;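 active means inhibition of at least 50% at 8 µM in the primary screen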
Target sequence (O15151 whole entry, looked up): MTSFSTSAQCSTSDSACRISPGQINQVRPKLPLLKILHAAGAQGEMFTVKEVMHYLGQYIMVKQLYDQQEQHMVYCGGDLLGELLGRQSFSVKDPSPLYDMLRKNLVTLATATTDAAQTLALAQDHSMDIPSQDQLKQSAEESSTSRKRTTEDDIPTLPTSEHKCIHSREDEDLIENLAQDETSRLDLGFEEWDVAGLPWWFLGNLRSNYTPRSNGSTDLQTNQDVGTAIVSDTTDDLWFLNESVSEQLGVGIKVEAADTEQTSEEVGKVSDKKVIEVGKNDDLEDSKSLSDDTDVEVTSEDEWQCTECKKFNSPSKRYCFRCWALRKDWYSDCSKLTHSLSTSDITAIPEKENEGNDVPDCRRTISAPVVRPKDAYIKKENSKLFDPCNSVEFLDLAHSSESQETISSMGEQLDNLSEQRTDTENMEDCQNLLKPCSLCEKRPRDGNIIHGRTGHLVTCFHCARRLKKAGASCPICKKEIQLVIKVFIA
Target sequence (Q00987 whole entry, looked up): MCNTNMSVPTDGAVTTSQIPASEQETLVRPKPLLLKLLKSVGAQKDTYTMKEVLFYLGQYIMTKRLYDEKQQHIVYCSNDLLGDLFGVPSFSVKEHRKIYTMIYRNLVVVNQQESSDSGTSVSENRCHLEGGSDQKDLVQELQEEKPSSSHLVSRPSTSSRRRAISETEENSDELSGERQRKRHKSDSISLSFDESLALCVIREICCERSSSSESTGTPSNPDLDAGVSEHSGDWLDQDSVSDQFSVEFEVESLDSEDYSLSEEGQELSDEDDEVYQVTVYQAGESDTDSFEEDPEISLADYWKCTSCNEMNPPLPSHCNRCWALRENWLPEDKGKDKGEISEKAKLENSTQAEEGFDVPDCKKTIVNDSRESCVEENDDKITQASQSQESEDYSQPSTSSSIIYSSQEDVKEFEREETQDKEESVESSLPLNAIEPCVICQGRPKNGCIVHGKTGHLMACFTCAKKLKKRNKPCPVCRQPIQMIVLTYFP
T cruzi repl: T. cruzi replication inhibition; T. cruzi beta-gal in NIH3T3, luminescence, 90 h; inhibition, % (test concentration not listed); 300,000 tested, 1.4% active;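 active means mean inhibition across valid replicates above about 55%, limit read from the data; inconclusive means mean below that limit but half or more replicates reach it; inactive means mean below it, under half of replicates reach it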;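 further: signal also drops with host cell toxicity which is not excluded here; 0% = plate median of DMSO wells and 100% = zero luminescence signal; higher percent means less beta-gal luminescence so fewer parasites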
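System: NIH/3T3 fibroblasts plus reporter T. cruzi. Medium: DMEM plus 2% FBS. Probe or stimulus: 5000 reporter trypomastigotes per well. Compound: single 50 nL compound addition per well in DMSO. Incubation: co-culture of at least 90 h after 3 h attachment. Detection: GalScreen β-gal luminescence, detergent lysis, 60 min. Evaluation: parasite load inhibition, %.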
Calb FLC: C. albicans growth modulation with fluconazole; C. albicans CaCi-2 (fluconazole-resistant clinical isolate) + fluconazole, Alamar Blue growth, 48 h; growth inhibition, % (no concentration beside the values); 300,000 tested, 0.57% active; AID 1979;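 active means growth inhibition above about 58% in most replicates, limit read from the data, passing the limit was not always enough; inconclusive means exactly half the replicates above a set limit; inactive means most replicates below a set limit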;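 further: all wells also contain fluconazole at 8 µg/ml as a sub-toxic cotreatment; 0% = median of DMSO wells and 100% = median of geldanamycin control wells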
CSC inhib: blocks cancer stem cells; cancer stem cell-like cells viability, luminescence; inhibition, % at 7.5 µM; 300,000 tested, 1.1% active; in the data active means inhibition above about 75%; inconclusive means no clear call, values can overlap the other calls; tested in HMLE shEcad cells
SKKanGAS inh: blocks kanamycin growth of S. pyogenes SKKanGAS strain; BacTiter-Glo, 6 h; inhibition, % at 7.5 µM; 300,000 tested, 1.3% active;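 active means mean replicate score, as percent of positive control median, at least 50; inconclusive means mean below 50 but one replicate at or above 50; inactive means mean and every replicate below 50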;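 further: strain carries kanamycin resistance gene driven by streptokinase promoter and grows in 40 µg/ml kanamycin; loss of luminescence reflects streptokinase promoter inhibition or plain growth inhibition; 0% = median of DMSO wells and 100% = positive control at its reference dose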
Mdm2-MdmX conf: confirmation of human Mdm2/MdmX interaction inhibitors; AID 489028; inhibition, % at 8 µM; 10,000 tested, 55% active; shares compounds with Mdm2-MdmX inh; Mdm2-MdmX binding, luminescent assay; in the data active means inhibition above about 40%
FLuc counter: full-length luciferase inhibition in Mdm2/MdmX counter-screen | AID 504607 | 6,200 tested, 77% active | inhibition, % at 8 µM | shares compounds with Mdm2-MdmX inh | SaOS-2 full-length luciferase counterscreen, luminescence;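 active means mean inhibition at 8 µM reaching about 37%, which flags the compound as non-specific, limit read from the data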;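 further: p53-null SaOS-2 cells with luciferase driven by a doxycycline-inducible promoter; compound on cells about two nights before reading with doxycycline added after day one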
* hit, by the source's call; ? = inconclusive; · = no result shown. This is a sample that favours compounds with a hit; in the whole collection about 5.7% have one here.

SMILES	Beta cell apopt	Mdm2-MdmX inh	T cruzi repl	Calb FLC	CSC inhib	SKKanGAS inh	Mdm2-MdmX conf	FLuc counter
OCCN1CCN(CCCN2c3ccccc3Sc3ccc(C(F)(F)F)cc32)CC1	11.4	60.5*	17.6	·	85.5*	8.3	26.6	·
O=C(N/N=C/c1cccc(O)c1)c1ccc(COc2cccc3cccnc23)cc1	5.5	53.7*	-16.2	?	-2.5	16.8	23.4	·
COc1ccccc1NC(=O)C(C)OC(=O)c1nc2nc(C)cc(C)n2n1 (stereo not drawn)	-4.6	-3.2	-3.7	5.2	6.4	5.0	·	·
CC(=O)C12CCCCC1CC1[C@@H]3CC(C)C4=CC(=O)CC[C@]4(C)C3CC[C@@]12C (stereo partly drawn)	·	56.3*	4.6	-2.7	·	5.4	5.9	·
COc1ccc(OC)c(/C=C/C(=O)Oc2ccc(C(C)=O)cc2)c1	·	5.6	-11.5	1.8	13.9	-2.4	·	·
CCc1cccc(C)c1NC(=S)NCCc1c(C)[nH]c2ccc(C)cc12	3.3	64.3*	21.5	-14.1	5.3	10.0	54.1*	40.6*
Clc1cccc(Cl)c1Cn1cnc2c(N3CCCCCC3)ncnc21	19.9	78.5*	10.4	16.7	50.4	21.5	24.4	·
COc1ccc(NC(=O)CCNS(=O)(=O)c2cc(Br)cnc2N)cc1OC	1.1	15.7	0.6	-7.9	-18.4	-4.9	·	·
CN1CCC(NCCC(c2ccc(F)cc2)c2ccc(Cl)cc2)CC1 (stereo not drawn)	22.2	100.3*	48.5	-1.8	34.5	16.7	97.8*	58.8*
COc1cc(OC)c(OC)cc1/C=N/NC(=O)c1ccc2nc[nH]c2c1	-4.9	19.2	-18.4	-1.1	-7.9	3.0	·	·
Cn1c(N)c(C(=O)COC(=O)CCc2nc3ccccc3s2)c(=O)n(C)c1=O	-6.3	27.1	6.7	-0.3	-10.3	-0.6	·	·
NCC(=O)NCC(=O)NC[C@H]1O[C@@H](n2cnc3c(N)ncnc32)[C@H](O)[C@@H]1O	·	23.1	·	·	·	·	·	·
O=C(CCc1ccccc1)c1ccc2c(c1)OCCCO2	-7.4	-133.2	-6.9	0.6	0.6	-7.6	·	·
CC(Nc1nc(N2CCCCC2)nc2ccccc12)c1ccccc1 (stereo not drawn)	26.3	54.2*	63.9*	39.0	·	1.1	47.0*	72.5*
CC(C)(C)NC(=O)COc1ccc2oc3c(c2c1)CCCC3	-4.3	3.1	4.1	5.2	4.4	-8.8	·	·
C/C(=N\N=C(/N)SC1CC(=O)N(c2ccccc2)C1=O)c1cccs1 (stereo not drawn)	-3.1	22.2	-4.7	16.5	12.3	2.3	·	·
CC(=O)Nc1ccc(N=Cc2c(O)c3ccccc3oc2=O)cc1	-0.4	53.2*	-11.7	-0.4	17.4	0.5	33.5	·
Nc1ccccc1Oc1c(F)c(F)c(Oc2ccccc2N)c(F)c1F	-3.5	9.2	-2.3	7.3	4.0	-5.1	·	·
CCC(=O)Nc1nc2ccc(NC(C)=O)cc2s1	0.2	16.9	-6.7	-13.5	-2.8	-4.7	·	·
CCN1CCN(C(=O)c2cc(-c3ccc(Cl)s3)nc3ccccc23)CC1	·	9.7	41.5	5.1	·	2.3	·	·
Cc1c(CCOC(=O)C2C3CC4CC(C3)CC2C4)sc[n+]1CC(=O)c1ccc(Br)cc1 (stereo not drawn)	51.9	66.7*	10.9	28.6	107.7*	49.9*	15.7	·
CC1(C)CC(=O)C2=C(C1)N(c1ccc(Cl)cc1)C(=O)C2(O)C(F)(F)F (stereo not drawn)	-0.3	22.8	-1.9	10.8	-2.5	-3.9	·	·
Cc1ccc(NC(=O)c2ccc(=O)[nH]c2)cc1S(=O)(=O)N1CCCCCC1	-2.6	27.1	·	·	·	·	·	·
O=C(CCl)NCCCCCCCCCNC(=O)CCl	9.7	63.5*	33.3	19.3	9.5	-0.6	42.5*	40.3*
O=C(N/N=C/c1sc(N2CCOCC2)nc1-c1ccccc1)c1ccc(O)cc1	13.0	-11.8	-5.7	-1.7	-2.7	9.4	·	·
CCn1c(CC(=O)Nc2cccc(OC)c2)nnc1SCC(=O)Nc1nccs1	-1.4	57.1*	-1.2	22.2	-5.5	-1.6	53.7*	58.7*
O=C(CSc1nc2ccc(Cl)cc2[nH]1)c1cccs1	-3.5	-63.6	-3.9	1.0	-1.3	2.5	·	·
COc1ccc(C2c3ccc(O)cc3Oc3ncn(Cc4ccccc4)c(=N)c32)cc1OC (stereo not drawn)	9.0	17.7	11.4	-3.3	-3.8	0.1	·	·
Cc1cc2ncn(/N=C/c3ccc([N+](=O)[O-])s3)c2cc1C	50.4	·	37.7	-6.2	18.9	22.5	·	·
COc1cc2c(cc1NC(=O)c1cc(-c3ccncc3)nc3ccc(C)cc13)oc1ccccc12	49.6	50.9*	28.5	22.2	37.5	-2.7	9.4	·
